Laboratory results as given in ChEMBL document CHEMBL4004827, “Exploration of DAPI analogues: Synthesis, antitrypanosomal activity, DNA binding and fluorescence properties” (Eur J Med Chem, 2017).
The source made the active and inactive calls. No cut-off for these calls is given here.

What was measured:
[1] = Binding affinity to poly(dA-dT)n DNA (unknown origin) assessed as change in melting temperature at 0.3 molar ratio of compound:DNA by spectrophotometric analysis
How it was run: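 Thermal melting with poly(dA-dT) in CAC 10 buffer (10 mM cacodylic acid, 1 mM EDTA, 100 mM NaCl, pH 7.0), 1 cm quartz cuvettes, heated at 0.5 °C/min. DNA concentration set by absorbance at 260 nm; 0.3 mol compound per mol DNA, DNA alone as control. Tm taken from peak of first-derivative (dA/dT) curve; ΔTm = Tm complex − Tm free DNA.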

[2] = Binding affinity to poly(dA-dT)n DNA minor groove (unknown origin) assessed as positive induced CD signal at 1:20 to 5:20 molar ratio of compound:DNA by CD spectroscopic analysis
How it was run: (§1)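 CD spectra recorded at 25 °C in MES 10 buffer (10 mM MES, 100 mM NaCl, 1 mM EDTA) over a series of compound-to-DNA ratios.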

[3] = Selectivity index, ratio of IC50 for rat L6 cells to IC50 for Trypanosoma brucei rhodesiense STIB900 bloodstream forms; assay type: toxicity; settings: read-out: Ratio IC50
How it was run: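 Selectivity index calculated as IC50 in L6 cells divided by IC50 against T. b. rhodesiense STIB900.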

L6 = experiment: Cytotoxicity against rat L6 cells; assay type: cell-based
[4] = tested on: Trypanosoma brucei rhodesiense; experiment: Antitrypanosomal activity against Trypanosoma brucei rhodesiense STIB900 bloodstream forms after 70 hrs by Alamar blue assay; assay type: functional; settings: STIB900, 70 h
How it was run: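 In vitro viability assay on T. b. rhodesiense strain STIB900; values are the average of duplicate determinations.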

[5] = tested on: Trypanosoma brucei rhodesiense; experiment: Antitrypanosomal activity against Trypanosoma brucei rhodesiense STIB900 infected in NMRI mouse assessed as aparasitemic mouse at 5 mg/kg, ip for 4 consecutive days starting from day 3 post infection measured up to day 60 post infection relative to control; assay type: functional
How it was run: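 STIB900 acute-stage mouse model of T. b. rhodesiense infection; compound given intraperitoneally at 5 mg/kg daily for four consecutive days (4 × 5 mg/kg), 4 infected mice per group; cure rate reported as mice cured out of 4.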

[6] = tested on: Trypanosoma brucei rhodesiense; experiment: Potency index, ratio of DAPI IC50 to compound IC50 for Trypanosoma brucei rhodesiense STIB900 bloodstream forms; assay type: functional
Mus musculus = experiment: Toxicity in NMRI mouse infected with Trypanosoma brucei rhodesiense STIB900 assessed as death at 5 mg/kg, ip for 4 consecutive days starting from day 3 post infection; assay type: organism-based; settings: in vivo
How it was run: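 Acute-stage STIB900 mouse model, four infected mice per compound, given 5 mg/kg intraperitoneally once daily on four consecutive days (4 × 5 mg/kg). Deaths among treated mice were counted out of 4, alongside cure of survivors. Other protocol details follow an earlier report.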

[7] = Binding affinity to poly(dA-dT)n DNA minor groove (unknown origin) assessed as positive induced CD signal at 1:20 to 8:20 molar ratio of compound:DNA by CD spectroscopic analysis; how it was run: as §1

| SMILES | ΔTm [1] | Activity [2] | IC50 [4] | Activity [7] | selectivity ratio [3] | IC50 (L6) | Activity [5] | Ratio IC50 [6] | Activity (Mus musculus) |
| --- | --- | --- | --- | --- | --- | --- | --- | --- | --- |
| N=C(N)c1ccc(-c2cc3ccc(C(=N)N)cc3[nH]2)cc1 [DAPI] | > 27 °C | Active |  |  | 48 |  |  |  |  |
| N=C(N)c1ccc2[nH]c(-c3ccc(C(=N)N)nc3)cc2c1 | 12.1 °C |  | 5 nM |  | 394 | 1800 nM | 25% | 2 - 6 |  |
| N=C(N)c1ccc(-c2cc3cc(C(=N)N)ccc3[nH]2)cc1 | 19.2 °C |  |  |  |  |  |  |  |  |
| N=C(N)c1ccc(-c2cc3cc(C(=N)N)ccc3[nH]2)nc1 | > 26 °C |  | 4 nM |  | 5320 | 21300 nM | 100% | 2 - 6 |  |
| COc1ccc(-c2cc3ccc(C(=N)N)cc3[nH]2)cc1 | 12.6 °C |  | 4870 nM |  | 6 | 29000 nM |  |  |  |
| N=C(N)c1ccc2[nH]c(-c3ccc(C(=N)N)o3)cc2c1 | 21.4 °C | Active | 3 nM |  | 900 | 2700 nM | 100% | 2 - 6 |  |
| N=C(N)c1ccc2cc(-c3ccc(C(=N)N)o3)[nH]c2c1 | 11 °C |  | 9 nM |  | 800 | 7200 nM | inactive | 2 - 6 | Toxic |
| Cc1cc(-c2cc3cc(C(=N)N)ccc3[nH]2)ccc1C(=N)N | 15.3 °C |  | 3 nM |  | 7830 | 23500 nM | 75% | 2 - 6 |  |

Continued, in another order:

| ΔTm [1] | Activity [2] | IC50 [4] | Activity [7] | SMILES | selectivity ratio [3] | IC50 (L6) | Activity [5] | Ratio IC50 [6] | Activity (Mus musculus) |
| --- | --- | --- | --- | --- | --- | --- | --- | --- | --- |
| > 26 °C | Active | 6 nM |  | COc1cc(C(=N)N)ccc1-c1cc2ccc(C(=N)N)cc2[nH]1 | 4880 | 29600 nM | 100% | 2 - 6 |  |
| 10 °C |  | 11 nM |  | N=C(N)c1ccc2cc(-c3ccc(C(=N)N)s3)[nH]c2c1 | 409 | 4500 nM |  | 2 - 6 |  |
| > 26 °C |  | 5 nM |  | Cc1cc(-c2cc3ccc(C(=N)N)cc3[nH]2)ccc1C(=N)N | 3140 | 15700 nM | 75% | 2 - 6 |  |
| 15.3 °C |  | 3 nM |  | N=C(N)c1ccc2cc(-c3ccc(C(=N)N)nc3)[nH]c2c1 | 667 | 2000 nM | 25% | 2 - 6 |  |
| 22.1 °C |  | 24 nM | Active | N=C(N)c1ccc(-c2cc3ccc(C(=N)N)cc3[nH]2)nc1 | 133 | 3200 nM | 100% |  |  |
